The target in experiment [1] is Beta-3 adrenergic receptor (Homo sapiens) (UniProt P13945). The experiment is described as follows: Agonistic potency against Beta3-AR expressed in CHO cells by using cAMP-RIA assay; MA means minimal activity. The experiment is classed as functional, cell-based.
For experiment [2], the target named is Beta-2 adrenergic receptor (Homo sapiens) (UniProt P07550). Particulars: CHO.
Experiment [3] has as its target Beta-3 adrenergic receptor (Homo sapiens) (UniProt P13945). The experiment is described as follows: Intrinsic activity against Beta3-AR expressed in CHO cells in cAMP-RIA assay. It counts as functional, cell-based.
Experiment [4] has the same target. Particulars: CHO.
For experiment [5] the target is unchanged. Particulars: CHO. The source holds these as a separate data set.
Experiment [6] has as its target Beta-1 adrenergic receptor (Homo sapiens) (UniProt P08588). Particulars: CHO.
For experiment [7] the target is unchanged. Particulars: CHO. The source holds these as a separate data set.
Experiment [8] concerns the target Beta-2 adrenergic receptor (Homo sapiens) (UniProt P07550). The settings on record: CHO. The source holds these as a separate data set.
The target of experiment [9] is Beta-3 adrenergic receptor (Homo sapiens) (UniProt P13945). Nature of the experiment: Agonistic potency against Beta3-AR expressed in CHO cells by using cAMP-RIA assay. It counts as functional, cell-based.
Experiment [10] has as its target Beta-2 adrenergic receptor (Homo sapiens) (UniProt P07550). Particulars: CHO. The source holds these as a separate data set.
For experiment [11] the target is unchanged. The settings on record: CHO. This is another data set of the same source.
The target is the same in experiment [12]. The experiment is described as follows: Agonistic potency against BETA2-AR expressed in CHO cells by using cAMP-RIA assay;MA means minimal activity. It counts as functional, cell-based.
In experiment [13] the target is Beta-1 adrenergic receptor (Homo sapiens) (UniProt P08588). Particulars: CHO. The source holds these as a separate data set.
The target is the same in experiment [14]. Particulars: CHO. The source holds these as a separate data set.
Experiment [15] shares this target. The experiment is described as follows: Agonistic potency against BETA1-AR expressed in CHO cells by using CRE-LUC assay;MA means minimal activity. The experiment is classed as functional, cell-based. The gist of the method: (§1)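 CHO cells transfected by electroporation (single 70-ms, 150-V pulse) with human receptor and CRE–luciferase reporter; seeded 40 000/well, grown 20 h, then exposed 4 h to drug at 10^-11–10^-4 M. Cells lysed, luciferase light read by luminometer, duplicates per concentration. Response as percent of maximum to (-)isoproterenol 10^-6 M; pKact = -log molar concentration giving 50% of own maximal response; mean ± SEM.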

Experiment [16] concerns the target Beta-2 adrenergic receptor (Homo sapiens) (UniProt P07550). Nature of the experiment: Agonistic potency against BETA2-AR expressed in CHO cells by using CRE-LUC assay;MA means minimal activity. The experiment is classed as functional, cell-based. The gist of the method: as §1
Experiment [17] deals with Beta-3 adrenergic receptor (Homo sapiens) (UniProt P13945). The experiment is described as follows: Agonistic potency against Beta3-AR expressed in CHO cells by using cAMP-RIA assay;MA means minimal activity. It counts as functional, cell-based.

Consider ten compounds from ChEMBL document CHEMBL1133701, “Synthesis and human beta-adrenoceptor activity of 1-(3,5-diiodo-4- methoxybenzyl)-1,2,3,4-tetrahydroisoquinolin-6-ol derivatives in vitro” (J Med Chem, 2000).

Structures are written as SMILES.

Chain of Beta-1 adrenergic receptor (Homo sapiens) (P08588 whole entry, looked up): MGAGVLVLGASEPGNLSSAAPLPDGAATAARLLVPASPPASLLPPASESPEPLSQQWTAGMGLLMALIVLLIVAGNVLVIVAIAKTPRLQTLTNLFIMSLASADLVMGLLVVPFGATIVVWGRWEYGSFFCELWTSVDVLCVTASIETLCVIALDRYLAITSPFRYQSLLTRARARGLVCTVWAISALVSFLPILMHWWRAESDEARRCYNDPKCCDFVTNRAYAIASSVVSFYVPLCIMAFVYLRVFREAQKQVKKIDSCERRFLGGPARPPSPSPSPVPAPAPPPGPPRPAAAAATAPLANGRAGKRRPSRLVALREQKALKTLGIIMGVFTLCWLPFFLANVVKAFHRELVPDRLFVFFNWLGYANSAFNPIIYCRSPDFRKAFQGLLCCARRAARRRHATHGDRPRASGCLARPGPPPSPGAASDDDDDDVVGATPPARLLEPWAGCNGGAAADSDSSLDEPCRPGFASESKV
Chain of Beta-2 adrenergic receptor (Homo sapiens) (P07550 whole entry, looked up): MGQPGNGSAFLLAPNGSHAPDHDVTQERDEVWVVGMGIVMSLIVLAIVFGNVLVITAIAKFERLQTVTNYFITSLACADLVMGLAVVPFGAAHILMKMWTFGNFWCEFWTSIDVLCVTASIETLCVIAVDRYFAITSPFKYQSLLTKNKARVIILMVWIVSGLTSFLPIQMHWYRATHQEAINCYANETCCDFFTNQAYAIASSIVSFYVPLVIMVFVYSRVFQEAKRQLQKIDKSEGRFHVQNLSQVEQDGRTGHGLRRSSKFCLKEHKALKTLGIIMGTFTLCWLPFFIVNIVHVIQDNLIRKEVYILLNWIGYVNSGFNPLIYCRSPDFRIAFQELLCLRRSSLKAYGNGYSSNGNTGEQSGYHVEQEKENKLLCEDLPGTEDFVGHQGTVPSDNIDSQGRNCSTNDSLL
Chain of Beta-3 adrenergic receptor (Homo sapiens) (P13945 whole entry, looked up): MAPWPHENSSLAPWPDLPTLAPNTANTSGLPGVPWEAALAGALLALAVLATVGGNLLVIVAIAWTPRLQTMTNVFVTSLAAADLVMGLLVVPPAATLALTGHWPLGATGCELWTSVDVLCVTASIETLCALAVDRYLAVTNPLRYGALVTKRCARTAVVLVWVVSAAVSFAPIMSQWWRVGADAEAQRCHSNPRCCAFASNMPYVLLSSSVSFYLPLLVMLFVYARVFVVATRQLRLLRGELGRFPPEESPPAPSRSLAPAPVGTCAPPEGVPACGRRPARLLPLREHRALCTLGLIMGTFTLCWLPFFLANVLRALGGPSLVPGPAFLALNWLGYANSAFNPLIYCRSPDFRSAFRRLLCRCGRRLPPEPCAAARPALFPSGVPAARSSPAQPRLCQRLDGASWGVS

Regarding `COc1c(I)cc(CC2NCCc3c2cc(Br)c(O)c3Br)cc1I` (stereo not drawn), the MA result in experiment [1] is “Partial agonist”. For the same compound, the IA amounted to 3 in [2] and 20 in experiment [3].

On to `CC(C)NCC(O)c1ccc(O)c(O)c1` (stereo not drawn), for which the pK in experiment [4] came out at 7.74. This compound showed an IA in experiment [5] of 100.

With `COc1c(I)cc(CC2NCCc3cc(O)ccc32)cc1I` (stereo not drawn), the pK was determined as 5.71 in experiment [6]; 7.45 in [4]; 6.36 in [8]; 7.88 in [9]; 6.87 in experiment [10]. Also, the IA in [7] stood at 58; in experiment [2] it was 44; in [5] it was 90; in experiment [3], 106; in experiment [11] it was 38.

With `COc1c(I)cc(CC2NCCc3c2ccc(O)c3Br)cc1I` (stereo not drawn), the IA in experiment [2] came to 26; in [3], 31. In addition, the MA entry in experiment [12] is “Partial agonist”. The pK in experiment [9] worked out at 8.25.

Regarding `COc1c(I)cc(CC2NCCc3cc(O)c(I)cc32)cc1I` (stereo not drawn), the IA was 4 in experiment [2] and 35 in experiment [3]. Also, the MA entry in experiment [12] is “Partial agonist”. In experiment [9], this compound yielded a pK of 7.92.

For the compound `COc1cc(C[C@@H]2NCCc3cc(O)c(O)cc32)cc(OC)c1OC`, the IA in experiment [2] came out at 95; in experiment [14], 109; in [3], 95. Also, the pK in [13] was 8.7; in experiment [9], 8.6; in [10], 8.33.

Regarding `COc1c(I)cc(CC2NCCc3cc(O)c(O)cc32)cc1I` (stereo not drawn), the IA amounted to 52 in experiment [2], 103 in experiment [14] and 120 in [3]. Moreover, the pK turned out to be 8.11 in experiment [13], 8.76 in experiment [9] and 8.84 in [10].

With `COc1c(I)cc(CC2NCCc3ccccc32)cc1I` (stereo not drawn), the pK amounted to 7.54 in experiment [4] and 8.2 in experiment [9]. For the same compound, the IA in experiment [7] worked out at 22; in [2], 15; in experiment [5], 62; in experiment [3], 52; in experiment [11], 21. Further, the MA result in experiment [15], in [16] and in [12] was “Partial agonist” throughout.

On to `COc1c(I)cc(CC2NCCc3c2ccc(O)c3I)cc1I` (stereo not drawn), for which the figures for the IA in experiment [2] and in experiment [3] were 65 and 8, respectively. Also, the MA entry in experiment [17] was “Partial agonist”. Moreover, the pK in [10] is 6.77.

With `COc1c(I)cc(CC2NCCc3c2cc(I)c(O)c3I)cc1I` (stereo not drawn), the figures for the IA in [2] and in [3] were 6 and 18, respectively. Besides, the MA entry in experiment [17] and in experiment [12] was “Partial agonist” each time.
